Assay [1] can be described thus: Inhibition of Plasmodium falciparum ODCase.
Assay [2] is described as follows: Inhibition of human ODCase.
A short description of assay [3]: Inhibition of Methanobacterium thermoautotrophicum ODCase. Further details: species or system Methanothermobacter thermautotrophicus.
The species named for assay [4] is Homo sapiens. As to the kind of experiment: Inhibition of human ODCase upto 10 or 20 mM. In outline:
(§1)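 Enzyme was a truncated C-terminal portion of human UMP synthase, expressed in E. coli BL-21 with the His6 tag removed by thrombin. Stock (60 µM) was incubated overnight at 4 °C. Enzyme plus nucleotide ([…]) in 50 mM Tris pH 7.5, 1 mM DTT was followed by ITC at 37 °C. Started by a 5.7 µL injection of 5 mM OMP (20 µM final). Competitive Ki fit.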

Assay [5] has as its system Plasmodium falciparum. As to the kind of experiment: Inhibition of Plasmodium falciparum ODCase upto 10 or 20 mM. In outline:
(§2)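 Run by ITC at 37 °C. ODCase stock (60 µM in 50 mM Tris pH 7.5, 20 mM DTT, 40 mM NaCl) was held overnight at room temperature. Final mixture: 60 nM enzyme in degassed 50 mM Tris pH 7.4, 1 mM DTT, with nucleotide varied 0–20 mM. Started by a single 3.4 µL injection of 5 mM OMP. Competitive analysis by rate-equation fit and double-reciprocal plots.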

The target of assay [6] is T1, Orotidine 5'-phosphate decarboxylase (Saccharomyces cerevisiae S288c, UniProt P03962).
T1 sequence (P03962 whole entry): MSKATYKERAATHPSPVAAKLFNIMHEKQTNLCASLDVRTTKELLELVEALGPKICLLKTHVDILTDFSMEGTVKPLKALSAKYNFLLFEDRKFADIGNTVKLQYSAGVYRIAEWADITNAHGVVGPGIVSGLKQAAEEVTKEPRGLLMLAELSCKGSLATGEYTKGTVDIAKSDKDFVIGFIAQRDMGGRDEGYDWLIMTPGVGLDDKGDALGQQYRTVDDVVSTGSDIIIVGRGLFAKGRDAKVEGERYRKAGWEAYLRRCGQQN
As to the kind of experiment: Inhibition of yeast ODCase.

Assay [7] deals with Plasmodium falciparum. As to the kind of experiment: Activity of Plasmodium falciparum ODCase. A digest of the protocol: as §2
Assay [8] deals with Methanothermobacter thermautotrophicus. As to the kind of experiment: Activity of Methanobacterium thermoautotrophcium ODCase. A digest of the protocol:
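Isothermal titration calorimetry at 55 °C. Enzyme stock (20 µM in 50 mM Tris pH 7.5, 20 mM DTT, 40 mM NaCl) was stabilized overnight at room temperature. Assay: 20 nM ODCase in 50 mM Tris pH 7.5, 1 mM DTT, with fixed nucleotide levels (0–20 mM). Started by a single injection of 5 mM OMP (40 µM final). Competitive Ki from rate fitting, checked by double-reciprocal plots.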

The species named for assay [9] is Homo sapiens. Kind of assay: Activity of human ODCase. In outline:
as §1

Each structure is given as a SMILES string. Active and inactive are the calls of the source. The rule behind the calls is not given here. Some results are limits rather than exact numbers.

Broadly, the Ki is the equilibrium dissociation constant of an inhibitor or competing ligand from its target. A high value points to weaker binding. Consider `Cc1cn([C@H]2C[C@H](O)[C@@H](COP(=O)(O)O)O2)c(=O)[nH]c1=O`, for which the inhibitory constant (Ki) came out at 10000 µM in assay [1], 8700 µM in [2] and 3300 µM in assay [3].

On to `Nc1nc2c(ncn2[C@@H]2O[C@H](COP(=O)(O)O)[C@@H](O)[C@H]2O)c(=O)[nH]1`, for which the inhibition constant Ki in assay [1] turned out to be 2100 µM; in assay [3] it was 4200 µM. Moreover, the outcome in assay [4] was inactive.

Turning to `Nc1ccn([C@@H]2O[C@H](COP(=O)(O)O)[C@@H](O)[C@H]2O)c(=O)n1`, the Ki in assay [2] was determined as 1400 µM; in assay [3] it was 1200 µM. For the same compound, in [5], the result was inactive.

Turning to `Nc1ncnc2c1ncn2[C@@H]1O[C@H](COP(=O)(O)O)[C@@H](O)[C@H]1O`, the Ki in assay [2] came out at 4300 µM; in [3] it was 3500 µM. Moreover, the result in assay [5] was inactive.

Consider `Nc1ncnc2c1ncn2[C@H]1C[C@H](O)[C@@H](COP(=O)(O)O)O1`, for which the Ki in assay [2] was 7400 µM; in assay [3] it was > 10000 µM. Moreover, in [5], the result was inactive.

For `O=c1ccn([C@@H]2O[C@H](COP(=O)(O)O)[C@@H](O)[C@H]2O)c(=O)[nH]1`, the values for the Ki in assay [1], in assay [2] and in [3] were 210 µM, 220 µM and 330 µM, respectively.

Regarding `O=c1[nH]c(=O)c2ncn([C@@H]3O[C@H](COP(=O)(O)O)[C@@H](O)[C@H]3O)c2[nH]1`, the inhibitory constant (Ki) is 0.4 µM in [6], 43 µM in [1], 0.7 µM in [2] and 130 µM in assay [3].

By Km is commonly meant the substrate concentration at which the rate is half of its maximum. By kcat is commonly meant the number of substrate molecules converted per active site and unit of time at saturation. As for `O=C(O)c1cc(=O)[nH]c(=O)n1[C@@H]1O[C@H](COP(=O)(O)O)[C@@H](O)[C@H]1O`, the Michaelis constant (Km) in [7] worked out at 1.3 µM; in assay [8], 4.8 µM; in assay [9], 1.7 µM. Besides, the kcat is 6.7 s⁻¹ in assay [7], 20.7 s⁻¹ in [8] and 8.1 s⁻¹ in assay [9].

Values taken from ChEMBL document CHEMBL1140727, “Structural diversity and plasticity associated with nucleotides targeting orotidine monophosphate decarboxylase” (J Med Chem, 2008).
